The source of these data is ChEMBL document CHEMBL4616691 (ACS Med Chem Lett, 2020).

The nature of series [1]: Inhibition of NPC1/VDAC1 in HUVEC cells assessed as reduction in cell proliferation pretreated for 24 hrs followed by [3H]thymidine incorporation by scintillation counter method. It counts as cell-based. The conditions noted are these: Homo sapiens. In a few lines:
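HUVEC proliferation read by [³H]-thymidine incorporation, giving IC50. Mean ± SD of three independent experiments, each run in triplicate.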

The nature of series [2]: Thermodynamic solubility in 0.001N HCl by HPLC analysis. It counts as physicochemical. The conditions noted are these: for solubility thermodynamic: 0.001N HCl, read-out: Therm_solubility. The essentials: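 Thermodynamic solubility measured in 0.001 N HCl (pH 3), chosen to resemble acidic gastric fluid. Dissolved compound quantified by HPLC and reported in […].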
Series [3] has as its target T1, NPC intracellular cholesterol transporter 1 (Homo sapiens) (UniProt O15118).
T1 sequence (whole entry): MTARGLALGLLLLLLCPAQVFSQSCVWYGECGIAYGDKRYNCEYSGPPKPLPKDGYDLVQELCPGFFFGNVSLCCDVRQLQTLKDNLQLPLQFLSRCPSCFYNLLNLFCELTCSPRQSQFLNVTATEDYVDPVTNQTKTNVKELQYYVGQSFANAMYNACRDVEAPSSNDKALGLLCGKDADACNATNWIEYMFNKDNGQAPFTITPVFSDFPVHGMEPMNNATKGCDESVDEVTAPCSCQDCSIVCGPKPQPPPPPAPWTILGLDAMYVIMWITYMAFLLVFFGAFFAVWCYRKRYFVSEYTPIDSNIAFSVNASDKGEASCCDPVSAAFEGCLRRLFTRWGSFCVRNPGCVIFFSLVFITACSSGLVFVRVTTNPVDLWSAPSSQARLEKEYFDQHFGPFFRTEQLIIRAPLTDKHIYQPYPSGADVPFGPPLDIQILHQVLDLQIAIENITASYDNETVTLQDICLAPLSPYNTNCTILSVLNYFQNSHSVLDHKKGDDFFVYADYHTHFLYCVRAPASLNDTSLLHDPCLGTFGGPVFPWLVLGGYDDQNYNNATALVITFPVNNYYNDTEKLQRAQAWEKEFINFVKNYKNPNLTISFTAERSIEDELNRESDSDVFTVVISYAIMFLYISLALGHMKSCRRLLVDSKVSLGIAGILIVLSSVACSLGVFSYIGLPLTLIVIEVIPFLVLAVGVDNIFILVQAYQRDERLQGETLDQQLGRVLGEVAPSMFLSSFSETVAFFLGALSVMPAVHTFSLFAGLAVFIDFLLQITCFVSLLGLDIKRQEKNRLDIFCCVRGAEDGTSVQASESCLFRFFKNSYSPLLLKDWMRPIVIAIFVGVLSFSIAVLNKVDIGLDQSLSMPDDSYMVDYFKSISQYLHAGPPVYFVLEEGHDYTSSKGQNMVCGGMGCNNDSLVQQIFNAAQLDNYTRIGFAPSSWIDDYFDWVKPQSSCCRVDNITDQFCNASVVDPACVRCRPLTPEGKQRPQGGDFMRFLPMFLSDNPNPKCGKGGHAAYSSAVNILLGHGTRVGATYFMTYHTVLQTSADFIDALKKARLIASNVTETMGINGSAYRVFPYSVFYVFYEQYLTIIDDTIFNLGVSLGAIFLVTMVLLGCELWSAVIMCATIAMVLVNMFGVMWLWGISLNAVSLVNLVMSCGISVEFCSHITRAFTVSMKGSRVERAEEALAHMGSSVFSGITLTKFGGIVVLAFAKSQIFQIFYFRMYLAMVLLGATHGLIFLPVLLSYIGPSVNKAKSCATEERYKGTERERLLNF
The series can be described thus: Inhibition of NPC1 in HUVEC cells assessed as accumulation of cholesterol in perinuclear structure at 0.2 uM incubated for 24 hrs by filipin staining based confocal microscopy analysis. Format: cell-based. The essentials:
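Primary HUVECs incubated 24 h with 0.2 μM compound or DMSO. Intracellular cholesterol stained with filipin and imaged by confocal fluorescence microscopy, 25x objective.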

Another series has as its target Cytochrome P450 3A4 (Homo sapiens, UniProt P08684). The series can be described thus: Inhibition of CYP3A4 (unknown origin). Format: ADME.
In series [4] the test system is HUVEC. In words: Inhibition of NPC1/VDAC1 in HUVEC cells assessed as inhibition of tube formation at 3 uM measured after 24 hrs by Calcein-AM staining based fluorescence microscopy analysis relative to control. It counts as cell-based. The following applies: Homo sapiens. In a few lines: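 HUVECs seeded on Matrigel-coated wells and treated with DMSO or 3 μM compound for 24 h. Networks stained with Calcein-AM and imaged by fluorescence microscopy. Total tube length quantified from the images against DMSO control. Mean ± SD of three independent experiments.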

In series [5] the target is AMP-activated protein kinase, AMPK (Homo sapiens) (UniProt P54646+O43741+P54619+Q9UGJ0+Q9Y478+Q13131+Q9UGI9). The series can be described thus: Activation of AMPK in HUVEC cells assessed as phosphorylation of acetyl CoA carboxylase measured after 24 hrs by Western blot analysis. Format: cell-based. In a few lines:
(§1)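 HUVECs exposed to test compound at 0.05, 0.25, 0.5, 1 or 2 μM, or DMSO vehicle, for 24 h. Lysates probed by western blot for VEGFR2, phospho- and total ACC, phospho- and total S6K, with β-actin as loading reference.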
For orientation: A western blot detects proteins with antibodies after separation by electrophoresis.

Series [6] concerns the target Serine/threonine-protein kinase mTOR (Homo sapiens) (UniProt P42345). In words: Inhibition of mTOR in HUVEC cells assessed as reduction in phosphorylation of p70S6K measured after 24 hrs by Western blot analysis. It counts as cell-based. The essentials:
as §1

Series [7] deals with Vascular endothelial growth factor receptor 2 (Homo sapiens) (UniProt P35968). In words: Inhibition of VEGFR2 glycosylation in HUVEC cells assessed as disappearance of VEGFR2 at 0.5 to 2 uM measured after 24 hrs by Western blot analysis. It counts as cell-based. The essentials:
as §1

Series [8] concerns HUVEC. The series can be described thus: Effect on VEGFR2 localization in human HUVEC cells assessed as accumulation of VEGFR2 in perinuclear region at 2 uM by DAPI staining based confocal micrscopy. It counts as functional, cell-based. The essentials:
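HUVECs treated with DMSO or 2 μM compound. Cells immunostained for VEGFR2 (green) and Golgi marker GM130 (red), nuclei counterstained with DAPI. Imaged by confocal microscopy, scoring perinuclear VEGFR2 and its colocalization with GM130.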

Molecules are shown by their SMILES. Values after ≈ are worked out from the molar mass of the structure shown. Active and inactive are the calls of the source. The calls are words filed in the database; no cut-off is given here. Where only a bound is given, the exact number is not on record here.

As usually defined, the IC50 is the concentration at which inhibition is half-maximal. The inhibition is the relative decrease from the control value, in per cent.

Cytochrome P450 3A4, sequence (P08684 whole entry): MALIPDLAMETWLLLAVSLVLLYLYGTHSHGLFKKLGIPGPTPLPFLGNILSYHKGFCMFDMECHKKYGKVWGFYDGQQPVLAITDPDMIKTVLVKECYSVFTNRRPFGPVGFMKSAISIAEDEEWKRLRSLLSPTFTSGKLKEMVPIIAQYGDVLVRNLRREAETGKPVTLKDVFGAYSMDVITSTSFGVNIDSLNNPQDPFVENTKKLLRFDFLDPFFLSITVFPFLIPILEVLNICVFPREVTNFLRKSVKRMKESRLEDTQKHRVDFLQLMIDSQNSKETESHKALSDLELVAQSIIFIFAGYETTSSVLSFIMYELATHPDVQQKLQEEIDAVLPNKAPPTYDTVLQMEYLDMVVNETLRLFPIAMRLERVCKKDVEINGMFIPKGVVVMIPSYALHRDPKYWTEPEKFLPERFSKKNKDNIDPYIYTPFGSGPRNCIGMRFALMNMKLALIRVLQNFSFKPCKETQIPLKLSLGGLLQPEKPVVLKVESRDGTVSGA
Vascular endothelial growth factor receptor 2 (Homo sapiens), sequence (P35968 whole entry): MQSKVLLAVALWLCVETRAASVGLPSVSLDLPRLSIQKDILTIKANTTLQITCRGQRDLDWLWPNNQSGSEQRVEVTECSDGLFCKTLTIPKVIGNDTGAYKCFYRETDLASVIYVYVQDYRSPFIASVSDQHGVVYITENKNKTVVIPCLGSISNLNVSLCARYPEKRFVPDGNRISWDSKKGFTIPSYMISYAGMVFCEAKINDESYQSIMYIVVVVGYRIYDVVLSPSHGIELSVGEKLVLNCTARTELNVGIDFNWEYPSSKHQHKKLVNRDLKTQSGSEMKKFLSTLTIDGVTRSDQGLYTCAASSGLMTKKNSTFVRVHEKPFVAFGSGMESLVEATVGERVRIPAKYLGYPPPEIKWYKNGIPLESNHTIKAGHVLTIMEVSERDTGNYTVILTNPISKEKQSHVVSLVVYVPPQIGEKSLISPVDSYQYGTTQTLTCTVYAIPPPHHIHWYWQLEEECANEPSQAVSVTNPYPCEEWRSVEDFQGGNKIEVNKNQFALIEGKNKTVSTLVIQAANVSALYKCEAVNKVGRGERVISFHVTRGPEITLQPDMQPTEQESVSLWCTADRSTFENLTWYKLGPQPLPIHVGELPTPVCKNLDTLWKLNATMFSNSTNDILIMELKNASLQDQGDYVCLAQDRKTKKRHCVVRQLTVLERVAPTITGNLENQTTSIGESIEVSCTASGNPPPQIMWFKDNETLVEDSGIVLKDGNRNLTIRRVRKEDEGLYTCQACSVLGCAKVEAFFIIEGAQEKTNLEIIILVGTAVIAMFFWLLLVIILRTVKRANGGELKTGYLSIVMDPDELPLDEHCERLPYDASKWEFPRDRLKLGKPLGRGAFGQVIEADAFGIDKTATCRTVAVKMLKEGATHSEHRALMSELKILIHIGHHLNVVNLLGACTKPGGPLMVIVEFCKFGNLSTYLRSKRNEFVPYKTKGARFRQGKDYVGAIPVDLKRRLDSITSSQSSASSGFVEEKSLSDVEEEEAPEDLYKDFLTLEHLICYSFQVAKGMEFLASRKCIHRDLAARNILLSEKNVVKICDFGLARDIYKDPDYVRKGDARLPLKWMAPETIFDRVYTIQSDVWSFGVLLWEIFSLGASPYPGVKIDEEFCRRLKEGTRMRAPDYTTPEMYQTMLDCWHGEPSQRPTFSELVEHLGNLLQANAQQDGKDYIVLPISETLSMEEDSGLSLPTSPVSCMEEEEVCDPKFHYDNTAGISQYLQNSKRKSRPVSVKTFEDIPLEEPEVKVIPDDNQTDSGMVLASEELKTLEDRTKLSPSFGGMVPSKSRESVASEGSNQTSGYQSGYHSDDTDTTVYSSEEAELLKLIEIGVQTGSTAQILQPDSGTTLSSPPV

Turning to `CCC(C)n1ncn(-c2ccc(N3CCN(c4ccc(OC[C@@H]5CO[C@@](Cn6cnnn6)(c6ccc(Cl)cc6Cl)O5)cn4)CC3)c(F)c2)c1=O` (some centres not stated), the IC50 in [1] came to 108 nM. Also, the solubility thermodynamic in [2] is 0.708 µg/mL (≈ 0.975 µM). Besides, in series [3], the inhibition result was “Active”.
Turning to `CCC(C)n1ncn(-c2ccc(N3CCN(c4ccc(OC[C@@H]5CO[C@@](Cn6cncn6)(c6ccc(Cl)cc6Cl)O5)cc4)CC3)cn2)c1=O` (some centres not stated), in series [1], the IC50 worked out at 188 nM. Also, in [2], the solubility thermodynamic stood at 0.496 µg/mL (≈ 0.703 µM).
The like results for `CCC(C)n1ncn(-c2ccc(N3CCN(c4ccc(OC[C@@H]5CO[C@@](Cn6ccnc6)(c6ccc(Cl)cc6Cl)O5)cc4)CC3)nc2)c1=O` (some centres not stated) were, in that order, 98.5 nM and 7.99 µg/mL (≈ 11.3 µM).
The like results for `CCC(C)n1ncn(-c2ccc(N3CCN(c4ccc(OC[C@@H]5CO[C@@](Cn6ccnc6)(c6ccc(Cl)cc6Cl)O5)cc4)CC3)cn2)c1=O` (some centres not stated) were, in that order, 636 nM and 41.3 µg/mL (≈ 58.6 µM).
Regarding `CCC(C)n1ncn(-c2ccc(N3CCN(c4ccc(OC[C@@H]5CO[C@@](Cn6cncn6)(c6ccc(Cl)cc6Cl)O5)cc4)CC3)nc2)c1=O` (some centres not stated), in [1], the IC50 was 222 nM. For the same compound, the solubility thermodynamic in series [2] came out at 0.0539 µg/mL (≈ 0.0763 µM).
The like results for `CCC(C)n1ncn(-c2ccc(N3CCN(c4ccc(OC[C@@H]5CO[C@@](Cn6ccnc6)(c6ccc(Cl)cc6Cl)O5)nc4)CC3)cc2)c1=O` (some centres not stated) were, in that order, 468 nM and 6.48 µg/mL (≈ 9.19 µM).
On to `CCC(C)n1ncn(-c2ccc(N3CCN(c4ccc(OC[C@@H]5CO[C@@](Cn6cnnn6)(c6ccc(Cl)cc6Cl)O5)cn4)CC3)cc2)c1=O` (some centres not stated), for which the values for the IC50 (in series [1]; on Cytochrome P450 3A4) were 77.1 nM and > 90000 nM, respectively. Further, in [2], the solubility thermodynamic turned out to be 0.951 µg/mL (≈ 1.34 µM). Besides, the inhibition is 70% in the series on HUVEC [4] and “Dose-dependent effect” in series [6]. Moreover, the inhibition entry in [3] and in series [7] was “Active” each time. The Activity result in series [5] is “Dose-dependent effect”. The result in the series on HUVEC [8] was Active.
For the compound `CCC(C)n1ncn(-c2ccc(N3CCN(c4ccc(OC[C@@H]5CO[C@@](Cn6cnnn6)(c6ccc(Cl)cc6Cl)O5)cc4)CC3)c(F)c2)c1=O` (some centres not stated), the IC50 in series [1] is 153 nM; on Cytochrome P450 3A4 it was > 90000 nM. In series [2], the solubility thermodynamic was 0.0528 µg/mL (≈ 0.0729 µM). Besides, the inhibition entry in series [3] was “Active”.
As to `CCC(C)n1ncn(-c2ccc(N3CCN(c4ccc(OC[C@@H]5CO[C@@](Cn6ccnc6)(c6ccc(Cl)cc6Cl)O5)cn4)CC3)cc2)c1=O` (some centres not stated), the IC50 in series [1] was 69.1 nM. Also, the solubility thermodynamic in series [2] was 2.94 µg/mL (≈ 4.16 µM).
Regarding `CCC(C)n1ncn(-c2ccc(N3CCN(c4ccc(OC[C@@H]5CO[C@@](Cn6ccnc6)(c6ccc(Cl)cc6Cl)O5)cc4)CC3)c(F)c2)c1=O` (some centres not stated), in series [1], the IC50 is 70.1 nM. The solubility thermodynamic in series [2] is 17.2 µg/mL (≈ 23.7 µM).
The like results for `CCC(C)n1ncn(-c2ccc(N3CCN(c4ccc(OC[C@@H]5CO[C@@](Cn6ccnc6)(c6ccc(Cl)cc6Cl)O5)cn4)CC3)c(F)c2)c1=O` (some centres not stated) were, in that order, 68 nM and 125 µg/mL (≈ 173 µM).
The like results for `CCC(C)n1ncn(-c2ccc(N3CCN(c4ccc(OC[C@@H]5CO[C@@](Cn6cncn6)(c6ccc(Cl)cc6Cl)O5)cn4)CC3)cc2)c1=O` (some centres not stated) were, in that order, 380 nM and 0.114 µg/mL (≈ 0.161 µM).
`CCC(C)n1ncn(-c2ccc(N3CCN(c4ccc(OC[C@@H]5CO[C@@](Cn6cncn6)(c6ccc(Cl)cc6Cl)O5)nc4)CC3)cc2)c1=O` (some centres not stated): in [1], the IC50 was found to be 687 nM. Also, in [2], the solubility thermodynamic was determined as 0.116 µg/mL (≈ 0.164 µM).
For the compound `CCC(C)n1ncn(-c2ccc(N3CCN(c4ccc(OC[C@@H]5CO[C@@](Cn6cncn6)(c6ccc(Cl)cc6Cl)O5)cc4)CC3)c(F)c2)c1=O` (some centres not stated), in series [1], the concentration for half-maximal inhibition (IC50) amounted to 128 nM. In addition, the solubility thermodynamic in series [2] turned out to be 0.0291 µg/mL (≈ 0.0402 µM).
Take `CCC(C)n1ncn(-c2ccc(N3CCN(c4ccc(OC[C@@H]5CO[C@@](Cn6cncn6)(c6ccc(Cl)cc6Cl)O5)cn4)CC3)c(F)c2)c1=O` (some centres not stated): the half-inhibitory concentration (IC50) in series [1] stood at 173 nM. Besides, in series [2], the solubility thermodynamic came to 0.848 µg/mL (≈ 1.17 µM).
The like results for `CCC(C)n1ncn(-c2ccc(N3CCN(c4ccc(OC[C@@H]5CO[C@@](Cn6cncn6)(c6ccc(Cl)cc6Cl)O5)nc4)CC3)c(F)c2)c1=O` (some centres not stated) were, in that order, 446 nM and 0.255 µg/mL (≈ 0.352 µM).
In series [2] (buffer), `CCC(C)n1ncn(-c2ccc(N3CCN(c4ccc(OCC5COC(Cn6cncn6)(c6ccc(Cl)cc6Cl)O5)cc4)CC3)cc2)c1=O` (configuration not stated) [ITRACONAZOLE] showed a Therm_solubility of 0.0101 µg/mL. The inhibition result in series [3] is “Active”. Also, the outcome in the series on HUVEC [8] was Active.
`CCC(C)n1ncn(-c2ccc(N3CCN(c4ccc(OC[C@@H]5CO[C@@](Cn6cnnn6)(c6ccc(Cl)cc6Cl)O5)cc4)CC3)cc2)c1=O` (some centres not stated): the solubility thermodynamic in series [2] stood at 0.321 µg/mL (≈ 0.455 µM). Besides, the inhibition entry in series [3] is “Active”.
